Measurements published in article PMC8207330 (Leukemia research, 2017).
Where “and” joins values, the source holds several entries; their conditions need not be identical. Equal values may be shown once. Read-outs that look alike come from different tables or passages of the source.

Tests used:
[1] = tested on: patients with JAK2^V617F-positive myelofibrosis, essential thrombocythemia, or polycythemia vera; type: in vivo
[2] = Pharmacokinetics in patients; type: in vivo, human
[3] = tested on: patients with JAK2^V617F-positive myelofibrosis, essential thrombocythemia, or polycythemia vera; test: Clinical efficacy; type: in vivo, human
Outline: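 Multicentre, nonrandomised, open-label phase 1 of the oral test compound given once daily in 28-day cycles. 3 + 3 escalation through 30, 60, 120, 240 and 200 mg. A 120 mg lead-in for 14–28 days was followed by 200 or 300 mg, and 120 mg was used for dose confirmation. Response was scored by IWG clinical-improvement criteria, or European LeukemiaNet criteria for PV/ET, with duration counted in cycles. Analysis was descriptive.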

[4] = cohort 6, 120 mg (Cycle 1a), N = 8
[5] = cohort 6, 200 mg (Cycle 1b), N = 7
[6] = cohort 7, 120 mg (Cycle 1a), N = 6
[7] = cohort 7, 300 mg (Cycle 1b), N = 5
[8] = cohort L (withdrawn in lead-in phase), 120 mg, N = 1
[9] = cycle 1, cohort 1, 30 mg, N = 3
[10] = cycle 1, cohort 2, 60 mg, N = 3
[11] = cycle 1, cohort 3, 120 mg, N = 10
[12] = cycle 1, cohort 4, 240 mg, N = 3
[13] = cycle 1, cohort 5, 200 mg, N = 3

For `Cc1cc(Nc2cc(CN3CCOCC3)c3nc(C)c(Cc4ccc(Cl)cc4F)n3n2)n[nH]1` [gandotinib], the “Patients with ≥ 1 SAE possibly related to study drug” value (“Patients … to study drug” for short) ([1]; 30 mg (N = 3)) was 0 n%, the “SAE possibly related: Anemia” value ([1]; 30 mg (N = 3)) was 0 n% and the “SAE possibly related: Blood creatinine increased” value ([1]; 30 mg (N = 3)) was 0 n%. The “SAE possibly related: Hyperkalemia” value ([1]; 30 mg (N = 3)) was 0 n%, the “SAE possibly related: Hyperuricemia” value ([1]; 30 mg (N = 3)) was 0 n% and the “SAE possibly related: Renal failure, acute” value (“SAE possibly related … acute” below) ([1]; 30 mg (N = 3)) was 0 n%. The “Patients … to study drug” value ([1]; 60 mg (N = 7)) was 0 n%, the “SAE possibly related: Anemia” value ([1]; 60 mg (N = 7)) was 0 n% and the “SAE possibly related: Blood creatinine increased” value ([1]; 60 mg (N = 7)) was 0 n%. The “SAE possibly related: Hyperkalemia” value ([1]; 60 mg (N = 7)) was 0 n%, the “SAE possibly related: Hyperuricemia” value ([1]; 60 mg (N = 7)) was 0 n% and the “SAE possibly related … acute” value ([1]; 60 mg (N = 7)) was 0 n%. For the same compound, the “Patients … to study drug” value ([1]; 120 mg (N = 34)) was 0 n%, the “SAE possibly related: Anemia” value ([1]; 120 mg (N = 34)) was 0 n% and the “SAE possibly related: Blood creatinine increased” value ([1]; 120 mg (N = 34)) was 0 n%. The “SAE possibly related: Hyperkalemia” value ([1]; 120 mg (N = 34)) was 0 n%, the “SAE possibly related: Hyperuricemia” value ([1]; 120 mg (N = 34)) was 0 n% and the “SAE possibly related … acute” value ([1]; 120 mg (N = 34)) was 0 n%. The DLTs observed ([1]; 200 mg) was 3 DLTs, the “Patients … to study drug” value ([1]; 200 mg (N = 15)) was 4 (26.7) n% and the “SAE possibly related: Anemia” value ([1]; 200 mg (N = 15)) was 1 (6.7) n%. For the same compound, the “SAE possibly related: Blood creatinine increased” value ([1]; 200 mg (N = 15)) was 3 (20.0) n%, the “SAE possibly related: Hyperkalemia” value ([1]; 200 mg (N = 15)) was 0 (0.0) n% and the “SAE possibly related: Hyperuricemia” value ([1]; 200 mg (N = 15)) was 1 (6.7) n%. The “SAE possibly related … acute” value ([1]; 200 mg (N = 15)) was 1 (6.7) n%, the “Patients … to study drug” value ([1]; 240 mg (N = 3)) was 1 (33.3) n% and the “SAE possibly related: Anemia” value ([1]; 240 mg (N = 3)) was 0 n%. For the same compound, the “SAE possibly related: Blood creatinine increased” value ([1]; 240 mg (N = 3)) was 1 (33.3) n%, the “SAE possibly related: Hyperkalemia” value ([1]; 240 mg (N = 3)) was 0 n% and the “SAE possibly related: Hyperuricemia” value ([1]; 240 mg (N = 3)) was 0 n%. For the same compound, the “SAE possibly related … acute” value ([1]; 240 mg (N = 3)) was 0 n%, the “Patients … to study drug” value ([1]; 300 mg (N = 5)) was 1 (20.0) n% and the “SAE possibly related: Anemia” value ([1]; 300 mg (N = 5)) was 0 n%. The “SAE possibly related: Blood creatinine increased” value ([1]; 300 mg (N = 5)) was 0 n%, the “SAE possibly related: Hyperkalemia” value ([1]; 300 mg (N = 5)) was 0 n% and the “SAE possibly related: Hyperuricemia” value ([1]; 300 mg (N = 5)) was 0 n%. For the same compound, the “SAE possibly related … acute” value ([1]; 300 mg (N = 5)) was 1 (20.0) n%, the “TEAE: nausea” value ([1]; 16 of 38 patients, majority grade 1) was 42.1% and the “TEAE: diarrhea” value ([1]; 21 of 38 patients, majority grade 1) was 55.3%. The “Patients … to study drug” value ([1]; Grade 3 and above, Total) was 6 (15.8) n%, the “SAE possibly related: Anemia” value ([1]; Grade 3 and above, Total) was 1 (2.6) n% and the “SAE possibly related: Blood creatinine increased” value ([1]; Grade 3 and above, Total) was 1 (2.6) n%. The “SAE possibly related: Hyperkalemia” value ([1]; Grade 3 and above, Total) was 0 n%, the “SAE possibly related: Hyperuricemia” value ([1]; Grade 3 and above, Total) was 2 (5.3) n% and the “SAE possibly related … acute” value ([1]; Grade 3 and above, Total) was 2 (5.3) n%. The “Patients … to study drug” value ([1]; Grade 4 and above, Total) was 2 (5.3) n%, the “SAE possibly related: Anemia” value ([1]; Grade 4 and above, Total) was 0 n% and the “SAE possibly related: Blood creatinine increased” value ([1]; Grade 4 and above, Total) was 0 n%. The “SAE possibly related: Hyperkalemia” value ([1]; Grade 4 and above, Total) was 0 n%, the “SAE possibly related: Hyperuricemia” value ([1]; Grade 4 and above, Total) was 2 (5.3) n% and the “SAE possibly related … acute” value ([1]; Grade 4 and above, Total) was 0 n%. The “SAE possibly related … acute” value ([1]; Total (N = 38), 2 MF, 1 ET, 1 PV) was 4 (10.5) [2 MF, 1 ET, 1 PV] n%, the “SAE possibly related: Anemia” value ([1]; Total (N = 38), MF) was 1 (2.6) MF n% and the “SAE possibly related: Blood creatinine increased” value ([1]; Total (N = 38), MF) was 5 (13.2) MF n%. For the same compound, the “SAE possibly related: Hyperkalemia” value ([1]; Total (N = 38), MF) was 1 (2.6) MF n%, the “SAE possibly related: Hyperuricemia” value ([1]; Total (N = 38), MF) was 2 (5.3) MF n% and the “DLT: Blood creatinine increased” value [1, 4] was 3 (37.5) n (%). The “DLT: Hyperkalemia” value [1, 4] was 0 n (%), the “DLT: Hyperuricemia” value [1, 4] was 0 n (%) and the “DLT: Renal failure acute” value [1, 4] was 0 n (%). For the same compound, the “Patients with DLT” value [1, 4] was 3 (37.5) n (%), the “DLT: Blood creatinine increased” value [1, 5] was 3 (42.9) n (%) and the “DLT: Hyperkalemia” value [1, 5] was 0 n (%). For the same compound, the “DLT: Hyperuricemia” value [1, 5] was 0 n (%), the “DLT: Renal failure acute” value [1, 5] was 0 n (%) and the “Patients with DLT” value [1, 5] was 3 (42.9) n (%). For the same compound, the “DLT: Blood creatinine increased” value [1, 6] was 0 n (%), the “DLT: Hyperkalemia” value [1, 6] was 0 n (%) and the “DLT: Hyperuricemia” value [1, 6] was 0 n (%). The “DLT: Renal failure acute” value [1, 6] was 0 n (%), the “Patients with DLT” value [1, 6] was 0 n (%) and the “DLT: Blood creatinine increased” value [1, 7] was 1 (20.0) n (%). For the same compound, the “DLT: Hyperkalemia” value [1, 7] was 0 n (%), the “DLT: Hyperuricemia” value [1, 7] was 0 n (%) and the “DLT: Renal failure acute” value [1, 7] was 1 (20.0) n (%). The “Patients with DLT” value [1, 7] was 2 (40.0) n (%), the “DLT: Blood creatinine increased” value [1, 8] was 0 n (%) and the “DLT: Hyperkalemia” value [1, 8] was 0 n (%). The “DLT: Hyperuricemia” value [1, 8] was 0 n (%), the “DLT: Renal failure acute” value [1, 8] was 0 n (%) and the “Patients with DLT” value [1, 8] was 0 n (%). For the same compound, the “DLT: Blood creatinine increased” value ([1]; cycle 1, Total, N = 37) was 5 (13.5) n (%), the “DLT: Hyperkalemia” value ([1]; cycle 1, Total, N = 37) was 1 (2.7) n (%) and the “DLT: Hyperuricemia” value ([1]; cycle 1, Total, N = 37) was 2 (5.4) n (%). For the same compound, the “DLT: Renal failure acute” value ([1]; cycle 1, Total, N = 37) was 1 (2.7) n (%), the “Patients with DLT” value ([1]; cycle 1, Total, N = 37) was 9 (24.3) n (%) and the “DLT: Blood creatinine increased” value [1, 9] was 0 n (%). For the same compound, the “DLT: Hyperkalemia” value [1, 9] was 0 n (%), the “DLT: Hyperuricemia” value [1, 9] was 0 n (%) and the “DLT: Renal failure acute” value [1, 9] was 0 n (%). The “Patients with DLT” value [1, 9] was 0 n (%), the “DLT: Blood creatinine increased” value [1, 10] was 0 n (%) and the “DLT: Hyperkalemia” value [1, 10] was 0 n (%). The “DLT: Hyperuricemia” value [1, 10] was 0 n (%), the “DLT: Renal failure acute” value [1, 10] was 0 n (%) and the “Patients with DLT” value [1, 10] was 0 n (%). The “DLT: Blood creatinine increased” value [1, 11] was 0 n (%), the “DLT: Hyperkalemia” value [1, 11] was 0 n (%) and the “DLT: Hyperuricemia” value [1, 11] was 0 n (%). For the same compound, the “DLT: Renal failure acute” value [1, 11] was 0 n (%), the “Patients with DLT” value [1, 11] was 0 n (%) and the “DLT: Blood creatinine increased” value [1, 12] was 0 n (%). For the same compound, the “DLT: Hyperkalemia” value [1, 12] was 0 n (%), the “DLT: Hyperuricemia” value [1, 12] was 1 (33.3) n (%) and the “DLT: Renal failure acute” value [1, 12] was 0 n (%). The “Patients with DLT” value [1, 12] was 1 (33.3) n (%), the “DLT: Blood creatinine increased” value [1, 13] was 1 (33.3) n (%) and the “DLT: Hyperkalemia” value [1, 13] was 1 (33.3) n (%). The “DLT: Hyperuricemia” value [1, 13] was 1 (33.3) n (%), the “DLT: Renal failure acute” value [1, 13] was 0 n (%) and the “Patients with DLT” value [1, 13] was 3 (100) n (%). The DLTs observed ([1]; first 3 tested doses (30, 60, 120 mg)) was “No DLTs”, the “treatment discontinuation due to renal failure” value ([1]; most frequent adverse event resulting in discontinuation) was 4 patients and the Vd/F ([2]; human, plasma, oral) was 682 L. For the same compound, the half-life ([2]; human, plasma, oral) was about 6 h, the “apparent clearance (CL/F)” value ([2]; mean value, CV of 68) was 80.7 L/h and the “time at which maximum plasma concentration (Cmax) was reached” value ([2]; on average, after single and multiple doses) was 4 h. For the same compound, the partial response ([3]; ET (1 patient enrolled)) was “One”, the “duration of clinic-hematologic partial response” value ([3]; PV patients) was 3–16 cycles and the “JAK2^V617F allele burden reduction of ≥50% at any time” value ([3]; across all cohorts) was 5 of 36. For the same compound, the “palpable spleen length reduction of ≥ 50% at any time during therapy” value ([3]; across all cohorts) was 20/32 and 20 of 32, the no clinic-hematologic response ([3]; of the 6 patients with PV) was 3 patients and the clinic-hematologic partial response ([3]; of the 6 patients with PV (2 in cohort 6, 1 in cohort 7)) was 3 patients.
